Source: ChEMBL document CHEMBL3856284, “Discovery, design and synthesis of 6H-anthra[1,9-cd]isoxazol-6-one scaffold as G9a inhibitor through a combination of shape-based virtual screening and structure-based molecular modification” (Bioorg Med Chem, 2016)

How the values were obtained:
[1] = Antiproliferative activity against human HCT116 cells assessed as inhibition of cell viability after 72 hrs by MTT assay; format: functional, cell-based; conditions: HCT-116, 72 h
[2] = Antiproliferative activity against human MCF7 cells assessed as inhibition of cell viability after 72 hrs by MTT assay; format: functional, cell-based; conditions: MCF7, 72 h
[3] = Antiproliferative activity against human HepG2 cells assessed as inhibition of cell viability after 72 hrs by MTT assay; format: functional, cell-based; conditions: HepG2, 72 h
[4] = target: T1, Histone-lysine N-methyltransferase EHMT2 (Homo sapiens, UniProt Q96KQ7); assay: Inhibition of G9a (unknown origin) using biotinylated-histone H3 (1 to 21 residues)/S-adenosyl-methionine as substrate/methyl donor after 3 hrs by AlphaScreen assay
T1 sequence (Q96KQ7 whole entry): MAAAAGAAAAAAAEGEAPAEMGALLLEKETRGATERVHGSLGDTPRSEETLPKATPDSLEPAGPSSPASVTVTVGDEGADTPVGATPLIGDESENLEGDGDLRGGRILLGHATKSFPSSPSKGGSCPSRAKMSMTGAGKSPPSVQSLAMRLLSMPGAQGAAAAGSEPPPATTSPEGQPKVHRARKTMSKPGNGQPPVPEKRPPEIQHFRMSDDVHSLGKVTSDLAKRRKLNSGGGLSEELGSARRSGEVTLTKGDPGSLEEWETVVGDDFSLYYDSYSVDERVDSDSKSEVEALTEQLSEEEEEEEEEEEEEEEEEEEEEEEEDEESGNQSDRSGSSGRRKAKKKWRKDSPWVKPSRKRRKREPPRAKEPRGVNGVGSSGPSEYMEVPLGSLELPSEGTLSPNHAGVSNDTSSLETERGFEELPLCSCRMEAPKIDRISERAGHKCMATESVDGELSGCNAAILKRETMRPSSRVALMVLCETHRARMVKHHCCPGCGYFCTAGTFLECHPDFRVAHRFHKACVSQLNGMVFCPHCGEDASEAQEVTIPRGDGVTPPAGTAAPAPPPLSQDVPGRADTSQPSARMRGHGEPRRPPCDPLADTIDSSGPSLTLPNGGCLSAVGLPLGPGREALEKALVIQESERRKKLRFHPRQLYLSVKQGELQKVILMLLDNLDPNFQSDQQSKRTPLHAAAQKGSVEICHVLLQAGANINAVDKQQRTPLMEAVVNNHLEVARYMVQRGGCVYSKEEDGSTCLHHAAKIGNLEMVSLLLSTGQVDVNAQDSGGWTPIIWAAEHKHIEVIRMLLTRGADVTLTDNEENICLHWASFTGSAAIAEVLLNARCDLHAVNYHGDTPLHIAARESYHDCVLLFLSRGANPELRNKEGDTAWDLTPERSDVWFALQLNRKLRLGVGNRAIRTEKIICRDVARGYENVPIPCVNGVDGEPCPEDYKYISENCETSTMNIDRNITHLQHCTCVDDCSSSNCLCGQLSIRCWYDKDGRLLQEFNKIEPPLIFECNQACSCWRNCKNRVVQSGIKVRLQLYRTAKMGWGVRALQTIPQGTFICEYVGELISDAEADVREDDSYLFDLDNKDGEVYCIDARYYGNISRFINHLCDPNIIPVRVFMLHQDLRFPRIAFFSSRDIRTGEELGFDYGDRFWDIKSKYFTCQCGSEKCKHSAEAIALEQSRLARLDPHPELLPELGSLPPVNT
In short: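 AlphaScreen G9a assay. Compounds were first screened at 10 µM. IC50 came from concentration-response curves of ten escalating concentrations (0.1 nM–10 µM), using two independent experiments, reported as mean ± SD.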

[5] = target: T1, Histone-lysine N-methyltransferase EHMT2; assay: Inhibition of G9a (unknown origin)

SMILES	IC50 [4] [µM]	EC50 [5] [µM]	IC50 [1] [µM]	IC50 [2] [µM]	IC50 [3] [µM]
CN(C)c1cc(NCCCN2CCCC2)c2c3c(onc13)-c1ccccc1C2=O	2.98	–	11.3	8.61	16.9
COc1ccc(Nc2cc(N3CCCC3)c3noc4c3c2C(=O)c2ccccc2-4)cc1	–	–	> 200	> 200	66.7
CN(C)CCNc1cc(N2CCCCC2)c2noc3c2c1C(=O)c1ccccc1-3	3.75	–	25.4	10.3	15.6
CCN1CCN(c2cc(Nc3ccc(OC)cc3)c3c4c(onc24)-c2ccccc2C3=O)CC1	–	–	> 200	> 200	> 200
O=C1c2ccccc2-c2onc3c(N4CCCC4)cc(NCCN4CCCC4)c1c23	1.22	–	7.46	10.8	24.9
COc1cc2c(NC3CCN(C(C)C)CC3)nc(C3CCCCC3)nc2cc1OCCCN1CCCC1	–	–	3.35	6.99	3.7
CN(C)CCNc1cc(N(C)C)c2noc3c2c1C(=O)c1ccccc1-3	3.47	–	30.7	16.6	12.3
CN1CCCN(c2cc(NCCN3CCCCC3)c3c4c(onc24)-c2ccccc2C3=O)CC1	2.49	–	3.96	5.08	6.21
COc1ccc(Nc2cc(N3CCN(C)CC3)c3noc4c3c2C(=O)c2ccccc2-4)cc1	39.2	–	140	> 200	> 200
COC(=O)c1ccc2c(c1)nc(NC(=O)c1ccccc1)n2CCCc1ccccc1	–	5	–	–	–
CCN1CCN(c2cc(Nc3ccccc3F)c3c4c(onc24)-c2ccccc2C3=O)CC1	–	–	> 200	> 200	> 200
CCN1CCN(c2cc(Nc3ccc(C)cc3)c3c4c(onc24)-c2ccccc2C3=O)CC1	–	–	> 200	> 200	> 200
CN(C)CCNc1cc(N2CCN(c3ncccn3)CC2)c2noc3c2c1C(=O)c1ccccc1-3	3.84	–	4.39	4.31	9.14
CN(C)CCNc1cc(N2CCN(C)CC2)c2noc3c2c1C(=O)c1ccccc1-3	4.84	–	18.2	10.8	28.6

More lines, in order of falling IC50 [4], values ahead:

IC50 [4] [µM]	EC50 [5] [µM]	SMILES	IC50 [1] [µM]	IC50 [2] [µM]	IC50 [3] [µM]
6.89	–	CN1CCN(c2cc(NCCN3CCCC3)c3c4c(onc24)-c2ccccc2C3=O)CC1	6.23	13.9	27.8
5.97	–	CN(C)CCNc1cc(N2CCCC2)c2noc3c2c1C(=O)c1ccccc1-3	52.9	17.6	20.5
4.57	–	O=C1c2ccccc2-c2onc3c(N4CCN(c5ncccn5)CC4)cc(NCCN4CCCC4)c1c23	3.36	4.06	3.1
3.96	–	CN1CCCN(c2cc(NCCN3CCCC3)c3c4c(onc24)-c2ccccc2C3=O)CC1	3.2	8.26	9.35
3.87	–	CN(C)c1cc(NCCN2CCCC2)c2c3c(onc13)-c1ccccc1C2=O	6.99	28	24.9
3.48	–	CCN1CCN(c2cc(NCCN3CCCC3)c3c4c(onc24)-c2ccccc2C3=O)CC1	4.34	20.8	8.32
3.22	–	O=C1c2ccccc2-c2onc3c(N4CCN(c5ccccc5)CC4)cc(NCCN4CCCC4)c1c23	4.28	3.77	10.8
2.68	–	O=C1c2ccccc2-c2onc3c(N4CCN(c5ccccc5)CC4)cc(NCCN4CCCCC4)c1c23	5.32	1.22	10.4
1.87	–	CN1CCN(c2cc(NCCN3CCCCC3)c3c4c(onc24)-c2ccccc2C3=O)CC1	4.56	8.37	8.34
